Data set [1] concerns Mus musculus. The data set can be described thus: Toxicity in female BDF1 mouse allografted with mouse L1210 cells assessed as animal survival at 200 mg/kg, ip administered daily for 9 days as Klucel suspension starting 24 hrs after tumor inoculation measured on fifth day. It is filed as organism-based. Further details: dose 200 mg/kg, route intraperitoneal. The following applies: in vivo. In a few lines: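 L1210 leukemia passaged as ascitic fluid and inoculated ip. Test agent given ip as a Klucel (hydroxypropylcellulose) suspension, nine daily doses starting 24 h after tumor inoculation. Acute toxicity read as toxicity-day survivors per group (out of 6), recorded on day 5. Animal weight difference T − C was also recorded. Follows NCI screening protocols.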

Data set [2] deals with Mus musculus. The data set can be described thus: Toxicity in female BDF1 mouse allografted with mouse P388 cells assessed as animal survival at 25 mg/kg, ip administered daily for 9 days as Klucel suspension starting 24 hrs after tumor inoculation. Format: organism-based. Further details: dose 25 mg/kg, route intraperitoneal. The following applies: in vivo. In a few lines: (§1)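 P-388 leukemia ascitic fluid inoculated ip. Compound given ip as a suspension in Klucel (hydroxypropylcellulose), once daily for nine doses beginning 24 h post-inoculation. Acute toxicity assessed as toxicity-day survivors per group. Survival was followed up to 30 days, with 30-day survival counted as "cure". Follows NCI screening protocols.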

The subject of data set [3] is P388. Description: Antitumor activity against mouse P388 cells allografted in male CDF1 mouse assessed as disease cures by measuring 30-days host survival at 6.25 mg/kg, ip administered daily for 9 days as Klucel suspension starting 24 hrs after tumor inoculation relative to control. It is filed as functional. The settings on record: route intraperitoneal. In a few lines: (§2)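 P388 leukemia given as an ascitic fluid cell inoculum, ip, to mice of the strain and sex in each line. Nine daily ip doses were given in a Klucel (hydroxypropylcellulose) suspension, starting 24 h after inoculation. Read-out is median survival time as %T/C, with >125 taken as significant; a "cure" means 30-day survival.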

Data set [4] deals with Mus musculus. The data set can be described thus: Toxicity in female CDF1 mouse allografted with mouse P388 cells assessed as animal survival at 200 mg/kg, ip administered daily for 9 days as Klucel suspension starting 24 hrs after tumor inoculation. It is filed as organism-based. Set-up: dose 200 mg/kg, route intraperitoneal. The settings on record: in vivo. The gist of the method: as §1

In data set [5] the test system is Mus musculus. The data set can be described thus: Toxicity in male CDF1 mouse allografted with mouse P388 cells assessed as animal survival at 25 mg/kg, ip administered daily for 9 days as Klucel suspension starting 24 hrs after tumor inoculation. It is filed as organism-based. Further details: dose 25 mg/kg, route intraperitoneal. The following applies: in vivo. The gist of the method: as §1

Data set [6] has as its system P388. The data set can be described thus: Antitumor activity against mouse P388 cells allografted in male CDF1 mouse assessed as change in body weight at 25 mg/kg, ip administered daily for 9 days as Klucel suspension starting 24 hrs after tumor inoculation. It is filed as functional. The settings on record: route intraperitoneal. The gist of the method: (§3)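 Ascitic fluid carrying P388 cells was inoculated ip. Compound was given ip in nine daily doses, starting 24 h after inoculation, in Klucel (hydroxypropylcellulose) suspension or in saline with Tween-80. Body-weight difference (treated minus control) was recorded on day 5. Survival was scored as %T/C of median survival time, and 30-day survival counted as cure.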

The test system of data set [7] is P388. The data set can be described thus: Antitumor activity against mouse P388 cells allografted in female CDF1 mouse assessed as change in body weight at 200 mg/kg, ip administered daily for 9 days as Klucel suspension starting 24 hrs after tumor inoculation. It is filed as functional. The following applies: route intraperitoneal. In a few lines:
as §3

In data set [8] the test system is P388. Description: Antitumor activity against mouse P388 cells allografted in male CDF1 mouse assessed as change in body weight at 12.5 mg/kg, ip administered daily for 9 days as Klucel suspension starting 24 hrs after tumor inoculation. The settings on record: route intraperitoneal. Format: functional. In a few lines:
as §3

Data set [9] relates to P388. The data set can be described thus: Antitumor activity against mouse P388 cells allografted in male CDF1 mouse assessed as change in body weight at 6.25 mg/kg, ip administered daily for 9 days as Klucel suspension starting 24 hrs after tumor inoculation. Format: functional. The settings on record: route intraperitoneal. The gist of the method:
as §3

For data set [10], the system named is P388. The data set can be described thus: Antitumor activity against mouse P388 cells allografted in female BDF1 mouse assessed as change in body weight at 6.25 mg/kg, ip administered daily for 9 days as Klucel suspension starting 24 hrs after tumor inoculation. Format: functional. The settings on record: route intraperitoneal. In a few lines:
as §3

Data set [11] deals with P388. The data set can be described thus: Antitumor activity against mouse P388 cells allografted in female CDF1 mouse assessed as disease cures by measuring 30-days host survival at 50 mg/kg, ip administered daily for 9 days as Klucel suspension starting 24 hrs after tumor inoculation relative to control. It is filed as functional. The following applies: route intraperitoneal. The gist of the method: as §2

For the molecule `CC(=O)OCc1c(COC(C)=O)c(-c2ccccc2)n2c1CCC2`, the Activity result with Mus musculus [1] is listed as “Toxic”; in the data set with Mus musculus [2], “Non-toxic”; with Mus musculus [4], “Toxic”; with Mus musculus [5], “Non-toxic”; in the data set with P388 [6], -1.2 g; in the data set on P388 [7], 0.5 g. Besides, the Activity in the data set on P388 [8] is -0.2 g; in the data set with P388 [9] it was -0.3 g; in the data set on P388 [10], -0.4 g. In addition, the T/C (usually the ratio of treated to control) with P388 [3] is 125%; with P388 [11], 79%.
